# Source: PubChem BioAssay (Broad Institute)
# Sampled rows, rich in hits. Any-hit rate of the full collection: about 2%.
# CaV13 ICDI inh = Disruptors of the CACNA1D IQ motif to Ca2+-dependent inactivation inhibitor domain association, primary screening, Förster resonance energy transfer in intact living …; hit rate 0.098% among 340,000; inhibition, % at 12.3 µM; HEK cells, CFP/YFP FRET ICDI-IQ, plate reader, 10 min; percent FRET-ratio fall versus neutral wells; AID 743397;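 active means mean replicate inhibition of at least 30% and at least 1% of replicates passing that level; inconclusive means only one of the two criteria is met; inactive means neither criterion is met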;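 further: 0% = median of the neutral control wells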
# Xi reactivation = X-chromosome reactivation activator; XiGFP mouse fibroblasts, % GFP-positive cells imaging, 3 d; cells co-treated with 5-aza-dC sensitizer; scaled so ellipticine positive control = 100%; activation, % at 7.58 µM; hit rate 0.055% among 360,000;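 active means mean normalized replicate activation at least 10% and every replicate at or above 10%; inconclusive means only one of the two criteria met; inactive means mean below 10% and not all replicates reach 10%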;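 further: 0% = median of on-plate neutral control wells and 100% = ellipticine 6 µM median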
#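 Material: XiGFP fibroblasts, SV40-immortalized. Buffer or medium: DMEM plus 5-aza-dC sensitizer. Compound: single concentration per compound, delivered by pin transfer. Times: 3 days compound exposure. Controls: ellipticine 6 µM.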
# CASP6 VEID inh = inhibitors of human caspase-6; P55212; purified caspase-6, Z-VEID-R110 cleavage fluorescence; inhibition, % at 12.5 µM; hit rate 0.53% among 350,000; AID 686996;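 active means mean inhibition across replicates at least about 35%, with every replicate also reaching that limit, limit read from the data; inconclusive means only one of the two criteria met; inactive means neither criterion met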;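 further: 0% = median of neutral control wells and 100% = no fluorescence left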
# Target sequence (P55212 24-179 limits assumed): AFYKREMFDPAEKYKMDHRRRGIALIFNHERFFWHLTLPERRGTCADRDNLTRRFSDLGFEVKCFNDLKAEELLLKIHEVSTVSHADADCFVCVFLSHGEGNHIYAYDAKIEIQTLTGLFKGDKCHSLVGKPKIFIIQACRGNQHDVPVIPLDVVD
# Target sequence (P55212 194-293 limits assumed): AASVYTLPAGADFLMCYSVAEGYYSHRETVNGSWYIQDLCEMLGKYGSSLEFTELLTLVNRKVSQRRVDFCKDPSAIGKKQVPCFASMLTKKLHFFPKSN
# FN deposit inh = fibronectin deposition inhibition; AH1F fibroblasts, Alexa488-fibronectin deposition fluorescence, overnight; inhibition, % at 12.6 µM; hit rate 0.086% among 350,000;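 active means mean inhibition across replicates of 30% or more, regardless of how many single replicates reach that level; inconclusive means mean under 30% yet at least half of replicates reach 30%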;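 further: positive control wells lacked labelled fibronectin entirely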
#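 Material: AH1F fibroblasts assembling fluorescent fibronectin matrix; amount: 10000 AH1F cells/well; medium: DMEM, 2% serum; reagent: Alexa488-fibronectin, 24 nM final in well; dosing: single compound dose, delivered by pin transfer; incubation: 1 h adhesion, overnight exposure; detection: fluorescence after three HBSS washes, excitation 485 nm, emission 525 nm; measure: fibronectin deposition inhibition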
# DENV2 CPE rescue = DENV2-induced cell death inhibition. DENV2-infected cells, cytopathic effect rescue, plate reader. CPE inhibition, % at 9.99 µM. hit rate 1.7% among 350,000. AID 651640; in the data active means CPE inhibition above about 20%, passing the limit was not always enough; inconclusive means no clear call, values can overlap the other calls; tested in BHK-21 cells;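 further: 0% = median of neutral control wells and 100% = median of positive control wells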
# Active calls of the source: *; ? = inconclusive; nt = not tested or not shown; ! = not confirmed by another sample.
SMILES,CaV13 ICDI inh,Xi reactivation,CASP6 VEID inh,FN deposit inh,DENV2 CPE rescue
O=C(O)/C=C/C(=O)c1ccc2c(c1)CCc1ccccc1-2,-6,0,28,13,29*
CC1Cc2ccccc2N1S(=O)(=O)c1cnc(Cl)c(Cl)c1 (stereo not drawn),5,0,-8,9,5
COC(=O)c1ccc(N2C(c3cc(OC)cc(OC)c3)=Cc3ccc(OC)cc3C2CC(=O)c2ccco2)cc1 (stereo not drawn),-10,0,-2,3,31*
COc1ccc(-c2cc3ccccc3[nH]2)cc1,-5,0,24,-2,2
C[C@@H]1CCCCO[C@@H](CN(C)C(=O)CCC(F)(F)F)[C@H](C)CN([C@H](C)CO)C(=O)c2cc(NC(=O)c3ccncc3)ccc2O1,nt,-1,1,nt,21*
Cc1noc(C)c1NC(=O)Nc1cccc2c1O[C@H](CN(C)S(=O)(=O)c1ccc(F)cc1)[C@H](C)CN([C@H](C)CO)C2=O,nt,0,-2,nt,-6
COc1ccc(COCC23N=C4SCCCN4[C@H](c4ccccc4O2)[C@H]3CO[Si](C)(C)C(C)(C)C)cc1,nt,nt,0,nt,20
N#C[C@@H]1[C@@H](c2ccc(C#Cc3ccccc3F)cc2)[C@H](CO)N1C(=O)C1CCC1,nt,0,2,0,30*
C/C=C/c1cnc2c(c1)C(=O)N([C@H](C)CO)C[C@@H](C)[C@H](CN(C)Cc1ccc3c(c1)OCO3)O2,nt,-1,nt,6,nt
NNC(=O)c1cc(O)c(O)c(O)c1,-4,0,77*,-4,-2
COCC#Cc1cnc2c(c1)C(=O)N([C@@H](C)CO)C[C@H](C)[C@H](CN(C)C(=O)C1CCC1)O2,nt,0,1,nt,-5
COc1ccccc1C(=O)Nc1ccc2c(c1)CN(Cc1cnc(C)s1)CC2,-11,0,-2,1,33*
COc1ccc(C#Cc2ccc([C@H]3[C@H](CO)N4CCCCN(C(=O)c5ccncc5)C[C@@H]34)cc2)cc1,nt,0,-1,nt,47*
Cc1c(C(=O)OCC(=O)N(CC(C)C)c2c(N)n(Cc3ccccc3)c(=O)[nH]c2=O)oc2ccccc12,-7,0,46*,3,5
C[C@H](CO)N1C[C@H](C)[C@H](CN(C)Cc2ccc3c(c2)OCO3)Oc2ncc(-c3ccccc3)cc2C1=O,nt,-2,0,nt,-3
CO[C@@H]1CN(C)C(=O)c2cc(NC(C)=O)ccc2OC[C@H](C)N(CCc2ccccc2)C[C@H]1C,nt,0,-1,-2,12
O=C(CN1CCOCC1)N1CCCCN2[C@H](CO)[C@H](c3ccc(C#Cc4ccccc4)cc3)[C@@H]2C1,nt,0,1,nt,31*
O=C(O)C1C2C=CC(C2)C1C(=O)NCc1ccco1 (stereo not drawn),-5,0,11,-1,1
CS(=O)(=O)N1CCCCN2[C@@H](CO)[C@@H](c3ccc(C4=CCCC4)cc3)[C@@H]2C1,nt,0,1,nt,29*
CN(C)C(=O)c1ccc(-c2cccc(-c3nc(C(=O)NC4CCCC4)cc4c3[C@H](CCO)N([S@@](=O)C(C)(C)C)C4)c2)cc1,nt,0,-3,9,-1
CC[C@H]1c2[nH]c3ccccc3c2C[C@H]2C(=O)N(c3ccc(F)cc3)C(=O)N21,nt,nt,7,nt,57*
CC(C)=NNC(=O)CN1C(=O)NC2NC(=O)NC21 (stereo not drawn),-4,0,-1,-4,34*
COCCNC(=O)C1(C)CCN(C(=O)c2ccc3c(c2)C(C)(C)CCC3(C)C)C1 (stereo not drawn),-8,0,-1,-10,-3
CCCNC(=O)N1C[C@@H]2N[C@H](C1)C2c1ccc(-c2ccc(OC)cc2)cc1 (stereo partly drawn),nt,0,nt,-5,32*!
O=C(O)c1cccc(NC2=C(n3nnc4ccccc43)C(=O)c3ccccc3C2=O)c1,-3,0,82*,5,-4
O=C(O)c1ccccc1NS(=O)(=O)c1ccc(NN=Cc2ccccc2F)c([N+](=O)[O-])c1,-5,0,41*,1,2
COc1ccc(CC(=O)OCC(=O)c2ccc(OC)cc2)cc1,-2,1,nt,0,nt
